Measurements: ChEMBL document CHEMBL1121879, “In vitro activity of 2-alkyl-3-hydroxy-1,4-naphthoquinones against Theileria parva” (1981)
Converted amounts (≈) assume the structure as drawn.

What follows are compounds tested on Theileria parva (assay: In vitro concentration required to reduce the proportion of schizont infected cells in the culture to 50% of that of untreated control in the 48 hr incubation period). Conditions: read-out: ED50 (the source's name).
Format: functional
In short: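 T. parva-infected cell cultures were exposed to fourfold serial dilutions of each drug for 48 h, and the proportion of schizont-infected cells was compared with untreated controls. ED50 was expressed in mg/L, with at least two tests per compound.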

| Structure (SMILES) | EC50 [µg/mL] |
| --- | --- |
| O=C1C(=O)c2ccccc2C(O)=C1NC(=O)C1CCCCC1 | > 10 |
| CCCCCCCCCCCCCCCCCC1=C(O)C(=O)c2ccccc2C1=O | 0.01 (≈ 0.0242 µM) |
| O=C1C(=O)c2ccccc2C(O)=C1CCCCC1CCCCC1 | 0.06 (≈ 0.192 µM) |
| O=C1C(=O)c2ccccc2C(O)=C1CCC1CCCCC1 | 0.08 (≈ 0.281 µM) |
| NC1=C(CC2CCCCC2)C(=O)c2ccccc2C1=O | > 10 |
| O=C1C(Cl)=C(CC2CCCCC2)C(=O)c2ccccc21 | > 10 |
| O=C1C(=O)c2ccccc2C(O)=C1C1CC2CCC1C2 (centres undefined) | 0.06 (≈ 0.224 µM) |
| O=C1C(=O)c2ccccc2C(O)=C1CC1CCCCC1 | 0.03 (≈ 0.111 µM) |
| CCCCCCCCCCCCCCC1=C(O)C(=O)c2ccccc2C1=O | 0.006 (≈ 0.0162 µM) |
| CCCCCCCCCCCCC1=C(O)C(=O)c2ccccc2C1=O | 0.05 (≈ 0.146 µM) |
| CC(=O)OC1=C(CC2CCCCC2)C(=O)c2ccccc2C1=O | 1 (≈ 3.2 µM) |
| O=C1C(=O)c2ccccc2C(O)=C1C1CC1 | 10 (≈ 46.7 µM) |
| O=C1C(=O)c2ccccc2C(O)=C1SC1CCCCC1 | 6.5 (≈ 22.5 µM) |
| O=C1C(O)=C(C2C=CCCC2)C(=O)c2ccccc21 (centres undefined) | 1.5 (≈ 5.9 µM) |
| O=C1C(=O)c2ccccc2C(O)=C1CSC1CCCCC1 | > 10 |
| O=C1C(=O)c2ccccc2C(O)=C1C1CCCCCCC1 | 0.007 (≈ 0.0246 µM) |
| CCCCCCCCCCCCCC1=C(O)C(=O)c2ccccc2C1=O | 0.006 (≈ 0.0168 µM) |
| O=C1C(O)=C(CCCCCCCCCCC2=C(O)C(=O)c3ccccc3C2=O)C(=O)c2ccccc21 | 10 (≈ 20.6 µM) |
| O=C1C(=O)c2ccccc2C(O)=C1c1ccccc1 | > 10 |
| O=C1C(=O)c2ccccc2C(O)=C1CCCC1CCCCC1 | 0.06 (≈ 0.201 µM) |

| Structure (SMILES) | EC50 [µg/mL] |
| --- | --- |
| CCCCCCCCCCCCCCCCC1=C(O)C(=O)c2ccccc2C1=O | 0.01 (≈ 0.0251 µM) |
| O=C1C(=O)c2ccccc2C(O)=C1CCCCCCCC1CCCCC1 | 0.05 (≈ 0.141 µM) |
| COc1ccc2c(c1)C(=O)C(C1CCCCCC1)=C(O)C2=O | > 10 |
| CCCCCCCCCCCCCCCC1=C(O)C(=O)c2ccccc2C1=O | 0.01 (≈ 0.026 µM) |
| O=C1C(=O)c2ccccc2C(O)=C1C1CCCCCCCCCCC1 | 0.09 (≈ 0.264 µM) |
| O=C1C(O)=C(CCCCCC2=C(O)C(=O)c3ccccc3C2=O)C(=O)c2ccccc21 | > 10 |
| O=C1C(O)=C(NCC2CCCCC2)C(=O)c2ccccc21 | > 10 |
| O=C1C(O)=C(C2CCC(C3CCCCC3)CC2)C(=O)c2ccccc21 (centres undefined) | 0.006 (≈ 0.0177 µM) |
| O=C1C(O)=C(CCCCCCCCC2=C(O)C(=O)c3ccccc3C2=O)C(=O)c2ccccc21 | 1 (≈ 2.18 µM) |
| O=C1C(=O)c2ccccc2C(O)=C1C1CCCOC1 (centres undefined) | 6.8 (≈ 26.3 µM) |
| O=C1C(=O)c2ccccc2C(O)=C1C1CCC1 | 10 (≈ 43.8 µM) |
| O=C1C(=O)c2ccccc2C(O)=C1C1CCCC1 | 3.7 (≈ 15.3 µM) |
| O=C1C(=O)c2ccccc2C(O)=C1CCCCCC1CCCCC1 | 0.03 (≈ 0.0919 µM) |
| O=C1C(=O)c2ccccc2C(O)=C1C1CCCCCC1 | 0.01 (≈ 0.037 µM) |
| CCCCCCCCCC1=C(O)C(=O)c2ccccc2C1=O | 0.13 (≈ 0.433 µM) |
| O=C1C(O)=C(CCCCCCC2=C(O)C(=O)c3ccccc3C2=O)C(=O)c2ccccc21 | > 10 |
| CCCCCC1=C(O)C(=O)c2ccccc2C1=O | 1 (≈ 4.09 µM) |
| O=C1C(O)=C(CCCCCCCCC2CCCCC2)C(=O)c2ccccc21 [MENOCTONE] | 0.06 (≈ 0.163 µM) |
| O=C1C(O)=C(C2CCCCC2)C(=O)c2ccccc21 [PARVAQUONE] | 0.006 (≈ 0.0234 µM) |
